# Source: PubChem BioAssay
# An excerpt weighted towards active compounds, which were near 3.5% of everything screened.
# RAM inhibit = yeast RAM network inhibition. 190,000 tested, 1.8% active. S. cerevisiae dse1pr::URA3 reporter, 5-FOA growth OD615, 2 d; analog-sensitive cbk1-as2 kinase mutant strain. inhibition, % at 50 µM;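 active = inhibition above a set limit, 3 SD over mean compound inhibition, cut at about 8.4% in these data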;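 also: 0% = DMSO-only wells with no growth and 100% = 10 µM 1-NA-PP1 full growth; inhibition rescues growth on 5-FOA so higher OD means more RAM inhibition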
# MT stabilizer = microtubule stabilization, imaging screen. AID 2205. % tubulin-high responders, % at 10 µM. 200,000 tested, 0.83% active. HeLa tubulin immunostaining HCS, 24 h; share of cells brighter than vehicle mean+2SD;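 active = plate Z-score above 3 for both tubulin-high and condensed-nucleus cell shares, with cell loss under 80%, at 10 µM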;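 also: anti alpha tubulin signal scored within the nucleus-defined area of each cell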
# Yeast life ext = extends the lifespan of yeast; AID 775; inhibition of the nicotinamide effect, % at 10 µM; 130,000 tested, 0.68% active; S. cerevisiae growth with nicotinamide, OD615; deaD strain in restrictive glucose medium;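 active = inhibition above a set limit, placed 3 SD over the median of all compounds, cut at about 26% in these data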;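 also: 0% = nicotinamide-treated wells and 100% = cells grown without nicotinamide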
#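 System: Modified budding yeast, DeaD strain | Buffer or medium: Restrictive glucose medium | Also added: 1.5 mM nicotinamide | Doses: 10 µM single point, 0.25% DMSO | Schedule: 48 h compound exposure at 30 °C, humidified | Detection: Absorbance at 615 nm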
# HMGR II inh = inhibitors of class II HMG-CoA reductase from Enterococcus faecalis. purified E. faecalis HMGR, NADPH absorbance 340 nm kinetic. inhibition, % at 10 µM. 190,000 tested, 0.41% active. AID 1066;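 active = inhibition above a set limit, the median over all tested compounds plus 3 SD, cut at about 9.5% in these data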;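 also: enzyme runs in reverse so mevalonate oxidation gives rising NADPH absorbance; 0% = complete reaction with DMSO and 100% = background rate lacking mevalonate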
# Yeast growth inh = chemicals that inhibit yeast BB579 growth in restrictive medium (lifespan-shortening candidates); S. cerevisiae BB579 growth, OD615, 48 h; inhibition, % at 10 µM; 140,000 tested, 0.51% active; AID 804;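 active = inhibition above a set limit, 3 SD over the mean compound inhibition, cut at about 44% in these data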
#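 Detection: OD615 turbidity measurement; Material: Saccharomyces cerevisiae DeaD strain BB579, replicative lifespan model yeast; Timing: 48 h exposure, 30 °C; Doses: single 10 µM dose; Medium: CSMM-D restrictive synthetic medium containing dextrose (glucose); Controls: amphotericin B at 10 µg/mL as positive control.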
# bCat nuc transl = beta-catenin nuclear translocation modulation; HeLa beta-catenin nuclear translocation, immunofluorescence imaging; nuclear translocation activity, % at 5 µM; 190,000 tested, 0.3% active; AID 1665;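 active = nuclear translocation activity above 50% at 5 µM, with a well cell count of 50 or more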;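 also: per-cell ratio of nuclear to cytoplasmic median beta-catenin stain intensity; plate controls were DMSO negative control for no effect and GSK-3 inhibitor IX positive control for full effect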
#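 Test system: HeLa cells, endogenous beta-catenin; Compound: single 5 µM dose plus 0.02–20 µM confirmation series; Times: compound exposure 24 h at 37°C; Signal: fluorescence imaging of beta-catenin antibody stain plus DAPI; Read-out: % activation, nuclear-to-cytoplasmic median beta-catenin signal ratio per cell.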
# Active calls of the source: *; nt = not tested or not shown; ! = not active in a repeat.
SMILES,RAM inhibit,MT stabilizer,Yeast life ext,HMGR II inh,Yeast growth inh,bCat nuc transl
COc1ccc(S(N)(=O)=O)cc1C(=O)NCCCN1CCN(c2cccc(Cl)c2)CC1,0.8,2.6,-7.0,-3.4,-21.9,-1.0
CC1Cc2ccccc2N1C(=O)CSc1nnnn1Cc1ccccc1 (stereo not drawn),8.7*,5.0,3.2,2.6,-23.4,-3.0
O=S(=O)(Nc1ccncc1Cl)c1cc(Cl)ccc1Cl,nt,nt,nt,nt,nt,-1.0
COc1ccc(-c2[nH]ncc2CN2CCCC(C(=O)c3cccc(OC)c3)C2)cc1 (stereo not drawn),1.6,2.6,nt,-0.5,nt,-0.9
COc1ccc(-c2csc(NC(=O)C3COc4ccccc4O3)n2)cc1OC (stereo not drawn),10.2*,5.4,nt,-5.1,nt,-2.2
O=C(/C=C/c1ccco1)NC(=S)Nc1ccc(N2CCOCC2)c(Cl)c1,1.8,48.1*,-4.2,-2.6,-74.5,-0.2
Cn1c(=O)c([N+](=O)[O-])c(NCc2ccc3c(c2)OCO3)c2ccccc21,nt,nt,nt,nt,nt,0.1
COC(=O)Cn1c2ccc(F)cc2c2nc(C)sc21,-0.2,2.6,-14.7,-1.6,-26.0,-3.1
O=C(NNC(=S)NC(=O)c1cccs1)c1ccc(NC(=O)c2ccccc2)cc1,3.4,4.4,0.6,2.6,-26.3,-4.2
S=C1SCN(Cc2cccnc2)CN1Cc1cccnc1,nt,nt,nt,nt,nt,4.0
N#CC1=C(N)Oc2cc(N)ccc2C1c1cccnc1 (stereo not drawn),1.8,23.8*,5.0,-5.4,-53.7,-0.4
C/C(CCc1ccc2c(c1)OCO2)=N\NC(=O)c1ccccc1Br,-0.3,3.2,nt,3.1,nt,5.8
O=C(COc1ccccc1)NCCSCc1ccc(Cl)cc1,9.9*,2.5,-6.3,-0.2,-17.9,-1.7
COc1ccc(C(C#N)N2N=C(c3ccccc3)CC2c2ccccc2)cc1OC (stereo not drawn),4.1,1.4,-7.8,-6.8,-12.5,-0.4
Cc1ccc(NC2=C(Cl)C(=O)OC2OC(=O)c2ccc(C)cc2)cc1 (stereo not drawn),9.9*,4.4,nt,-0.5,nt,4.3
Cc1cc(Cl)ccc1OCc1cn2cccnc2n1,-0.1,2.6,nt,-8.0,nt,1.9
O=C1CC(c2ccccc2)CC(O)=C1C=NCCN1CCN(C(=O)Nc2ccccc2)CC1 (stereo not drawn),0.9,2.8,91.5*,-4.5,-51.6,-5.5
O=C(NCCO)c1ccc(Oc2ccc(C(F)(F)F)cc2[N+](=O)[O-])cc1,1.2,2.9,nt,0.8,nt,-1.8
CCOc1ccc(Br)cc1S(=O)(=O)NCc1ccncc1,0.4,3.3,nt,2.4,nt,-3.2
CN(C)CCCNS(=O)(=O)c1ccc(N2CCC(c3ccc(Cl)cc3)=N2)cc1,-0.6,2.2,-11.4,-10.2,6.7,73.3*
NC(=O)CCS(=O)(=O)c1ccc(Cl)cc1,1.9,1.5,nt,-0.3,nt,-0.4
COc1cc(S(=O)(=O)N(Cc2ccc(C)cc2)Cc2ccco2)ccc1-n1cnnn1,9.0*,1.1,-4.9,2.8,-46.7,nt
Cc1ccc(NC(=O)CN2CCN(CCN=CC3=C(O)CC(c4ccccc4)CC3=O)CC2)cc1 (stereo not drawn),-0.1,2.1,60.4*,0.1,-34.8,-0.2
CN(C)N=Nc1ccc(S(N)(=O)=O)cc1,1.7,0.5,nt,-3.8,nt,-2.3
Cc1nc(=S)c2ccccc2[nH]1,0.3,1.3,-31.9,14.9*,-13.3,nt
SMILES,RAM inhibit,MT stabilizer,Yeast life ext,HMGR II inh,Yeast growth inh,bCat nuc transl
COc1ccc(C(=O)c2c[nH]c(C(=O)N=CN(C)C)c2)cc1,-0.8,4.4,nt,0.1,nt,-2.3
CCn1c(=O)c2c(O)cc(=O)oc2c2ccccc21,4.1,2.6,42.1*,-9.3,-1.6,nt
Cc1ccc(C2CC(=O)C(C=NCCN3CCN(C(=S)Nc4ccccc4)CC3)=C(O)C2)cc1 (stereo not drawn),1.3,1.2,nt,1.1,nt,10.1
Cc1ccc(-c2cc3ccccc3nc2N2CCCC2)cc1,-0.5,0.8,-8.5,5.9,-28.6,0.5
COc1cc(C(=O)N2CCN(c3cccc(C)c3C)CC2)cc(OC)c1OC,0.3,13.1,-1.7,1.0,-28.8,64.0*
COc1ccc(CNC(=O)CSc2nnc(-c3ccc(NC(C)=O)cc3)n2C)cc1,1.1,3.1,-27.1,-1.4,47.7*,-2.3
Cc1ccc(NC(=O)/C=C/c2ccco2)nc1,1.3,3.6,-4.6,-2.5,-46.0,146.2*
COCc1cc(C)nc(SCC[N+](C)(C)CC(=O)c2ccccc2)c1C#N,-1.4,2.6,nt,-5.2,nt,3.1
Clc1ccc(CSc2ccc(-c3ccccn3)nn2)cc1,0.9,2.7,nt,-0.5,nt,-4.9
Nc1[nH]c(=O)ncc1F,0.0,3.3,2.2,1.2,73.8*,-3.8
Cc1nc2oc3c(NCc4ccccc4)ncnc3c2c2c1COC(C)(C)C2,5.1,2.5,-17.0,-3.2,-21.3,2.7
COc1ccc(C)cc1NC(=O)c1ccc([N+](=O)[O-])cc1[N+](=O)[O-],-0.4,2.2,nt,4.8,nt,-1.3
CCOCCCNC(=O)c1ccc(Br)cc1,0.3,2.6,-24.7,-5.6,46.9*,-1.2
O=C(NCc1cccs1)C1CCN(c2ccc(S(=O)(=O)N3CCOCC3)cc2Cl)CC1,3.0,27.3*,-2.5,2.0,-28.2,106.1*
Cc1cc(/C=N/n2cnnc2)c(C)n1-c1ccc(OCc2ccc(Cl)cc2Cl)cc1,0.2,2.2,-11.3,0.0,46.3*,nt
O=C(Nc1ccc(-c2nc3ccccc3[nH]2)cc1)c1ccco1,9.5*,3.9,-12.6,2.9,-39.8,0.6
CC(C)COc1ccc(-c2nn(-c3ccccc3)cc2C(=O)Nc2nccs2)cc1,3.1,1.2,13.3,-2.9,-78.3,-8.7
O=C(O)c1cccc(NC(=O)c2ccc(Cl)c(S(=O)(=O)N3CCCCCC3)c2)c1,9.7*,2.0,nt,-4.0,nt,0.2
N#C/C(=C\c1cc2ccccc2nc1N1CCOCC1)C(=O)Nc1ccc(N2CCOCC2)cc1,0.5,1.9,-4.1,-5.5,-18.8,0.2
O=C(NCC1OCCCN1S(=O)(=O)c1cc(F)ccc1F)C(=O)NC1CCCCC1 (stereo not drawn),2.5,5.6,nt,9.6*,nt,-1.2
Cc1cc(C)nc(N/N=C/C2=C(N3CCOCC3)C(=C\c3ccc(Cl)cc3)/CC2)n1,1.2,3.4,-2.5,1.5,51.7*,-1.1
Cc1ccc(NC(=O)CCCSc2ccccc2)cc1S(=O)(=O)N1CCOCC1,8.9*,3.5,nt,-1.8,nt,-1.0
CCOC(=O)c1cnc2c(-c3ccccc3OC)c(C)nn2c1C,4.4,2.1,nt,-0.1,nt,-0.6
CCCC(=O)C1C(=O)CC(C)(C)C(c2cc(C)no2)C1=O (stereo not drawn),0.1,2.8,55.9*,-2.4,-47.7,-6.4
Brc1ccc(CSc2nnc3ccccn23)cc1,0.3,2.1,nt,14.7*,nt,-0.6
CCC(=O)Nc1ccccc1C(=O)OCC(=O)c1ccc2ccccc2c1,10.2*,1.1,-9.6,1.9,-68.9,-3.2
C=CC(=O)NC(NC(=O)C=C)c1ccccc1F,nt,nt,nt,nt,nt,0.8
